The values that follow come from ChEMBL document CHEMBL1777669, “Synthesis of substituted triazolyl curcumin mimics that inhibit RANKL-induced osteoclastogenesis” (Bioorg Med Chem Lett, 2011).

As usually defined, the IC50 is the concentration at which inhibition is half-maximal.

The first test deals with RAW264.7. Description: Antiresorptive activity in mouse RAW264.7 cells assessed as inhibition of RANKL-induced osteoclastogenesis after 4 days by TRAP assay.
Details: not given
It is filed as functional, cell-based. In a few lines:
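RAW264.7 cells, maintained in DMEM with 10% FBS and penicillin/streptomycin at 37 °C under 5% CO₂, were seeded at 1 × 10³ cells/well in α-MEM. On day 4, cells were fixed in 10% formalin (10 min) and 95% ethanol (1 min), then dried. TRAP activity was measured with 5 mM p-nitrophenylphosphate in 50 mM citrate buffer (pH 4.6, 10 mM tartrate) for 30 min, stopped with 0.1 N NaOH, and read at 410 nm.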
For the compound `COc1ccc(/C=C/C(=O)c2cccc(-n3cc(-c4ccc(C)cc4)nn3)c2)cc1O`, the inhibition result is “Dose-dependent effect”.

For `COc1cc(/C=C/C(=O)c2cccc(-n3cc(-c4ccccc4C(F)(F)F)nn3)c2)ccc1O`, the inhibition result is “Dose-dependent effect”.

For the compound `COc1ccc(/C=C/C(=O)c2cccc(-n3cc(-c4ccccc4)nn3)c2)cc1O`, the inhibition result is “Dose-dependent effect”.

Consider `COc1ccc(/C=C/C(=O)c2cccc(N=[N+]=[N-])c2)cc1O`, for which the inhibition entry is “Dose-dependent effect”.

Staying with this test, now noted: RAW264.7, 96 h.
Take `COc1cc(/C=C/C(=O)c2cccc(-n3cc(-c4ccc(Br)cc4)nn3)c2)ccc1O`: the IC50 was 19.1 µM.

`COc1cc(/C=C/C(=O)c2cccc(N=[N+]=[N-])c2)ccc1O`: the half-inhibitory concentration (IC50) amounted to 7.11 µM.

In the case of `COc1ccc(/C=C/C(=O)c2cccc(-n3cc(-c4cc(F)cc(F)c4)nn3)c2)cc1O`, the IC50 was 7.14 µM.

For `COc1ccc(/C=C/C(=O)c2cccc(-n3cc(-c4cccc(Cl)c4)nn3)c2)cc1O`, the IC50 is 6.61 µM.

For `COc1ccc(/C=C/C(=O)c2cccc(-n3cc(-c4ccc(F)cc4)nn3)c2)cc1O`, the IC50 was determined as 2.5 µM.

Turning to `COc1ccc(/C=C/C(=O)c2cccc(-n3cc(-c4ccc(Br)cc4)nn3)c2)cc1O`, the IC50 was 6.57 µM.

In the case of `COc1ccc(/C=C/C(=O)c2cccc(-n3cc(-c4ccc(C)cc4)nn3)c2)cc1O`, the 50% inhibitory concentration (IC50) is 1.7 µM.

As for `COc1ccc(-c2cn(-c3cccc(C(=O)/C=C/c4ccc(OC)c(O)c4)c3)nn2)cc1`, the concentration for half-maximal inhibition (IC50) is 6.29 µM.

As for `COc1cc(/C=C/C(=O)c2cccc(-n3cc(-c4ccccc4C(F)(F)F)nn3)c2)ccc1O`, the concentration for half-maximal inhibition (IC50) came out at 5.07 µM.

`COc1ccc(/C=C/C(=O)c2cccc(-n3cc(-c4ccccc4C(F)(F)F)nn3)c2)cc1O`: the IC50 was determined as 9.12 µM.

`COc1cc(/C=C/C(=O)c2cccc(-n3cc(-c4cc(F)cc(F)c4)nn3)c2)ccc1O`: the concentration for half-maximal inhibition (IC50) was determined as 22.8 µM.

As to `CCCCCc1ccc(-c2cn(-c3cccc(C(=O)/C=C/c4ccc(O)c(OC)c4)c3)nn2)cc1`, the half-maximal inhibitory concentration (IC50) was 5.78 µM.

As to `COc1cc(/C=C/C(=O)c2cccc(-n3cc(-c4cccc(Cl)c4)nn3)c2)ccc1O`, the IC50 is 14.3 µM.

Consider `C=C(C)c1cn(-c2cccc(C(=O)/C=C/c3ccc(OC)c(O)c3)c2)nn1`, for which the IC50 stood at 7.76 µM.

On to `COc1cc(/C=C/C(=O)c2cccc(-n3cc(C(C)(C)O)nn3)c2)ccc1O`, for which the 50% inhibitory concentration (IC50) turned out to be 19.8 µM.

For the compound `COc1cc(/C=C/C(=O)c2cccc(-n3cc(-c4ccc(F)cc4)nn3)c2)ccc1O`, the half-maximal inhibitory concentration (IC50) was determined as 6.45 µM.

As for `COc1ccc(/C=C/C(=O)c2cccc(-n3cc(C(C)(C)O)nn3)c2)cc1O`, the IC50 came to 17.1 µM.

`COc1ccc(-c2cn(-c3cccc(C(=O)/C=C/c4ccc(O)c(OC)c4)c3)nn2)cc1`: the IC50 turned out to be 7.9 µM.

As to `COc1ccc(/C=C/C(=O)c2cccc(-n3cc(-c4ccccc4)nn3)c2)cc1O`, the IC50 was 1.51 µM.

`C=C(C)c1cn(-c2cccc(C(=O)/C=C/c3ccc(O)c(OC)c3)c2)nn1`: the IC50 amounted to 9.79 µM.

As for `CCCCCc1ccc(-c2cn(-c3cccc(C(=O)/C=C/c4ccc(OC)c(O)c4)c3)nn2)cc1`, the concentration for half-maximal inhibition (IC50) is more than 30 µM.

With `COc1cc(/C=C/C(=O)c2cccc(-n3cc(-c4ccc(C)cc4)nn3)c2)ccc1O`, the IC50 amounted to 15.4 µM.

As for `COc1cc(/C=C/C(=O)c2cccc(-n3cc(-c4ccccc4)nn3)c2)ccc1O`, the IC50 is 16.8 µM.

Take `COc1ccc(/C=C/C(=O)c2cccc(N=[N+]=[N-])c2)cc1O`: the IC50 came to 1.96 µM.
